In experiment [1] the test system is Breast cancer cell line. The experiment in a line: Synergistic antitumor activity against human CRCM434 negative breast cancer cells xenografted in NSG mouse model of PDX assessed as reduction metastasis formation in lung at 50 mg/kg, ip 5 out of 7 for 2 weeks cotreated with salinomycin. The experiment is classed as functional, organism-based. In outline: (§1)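 Luciferase-expressing PDX cells sorted H2Kd⁻ and viable, 100,000 in 100 μl PBS injected in NSG tail vein. From the next day, salinomycin 3 mg/kg i.p. daily and/or JQ1 50 mg/kg i.p. 5 of 7 days for 2 weeks. Lungs and liver imaged by bioluminescence after i.p. luciferin 30 mg/kg; normalised photon flux; 10 mice/group; Wilcoxon test.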

A short description of experiment [2]: Antitumor activity against human S68 cells assessed as K-score by measuring ALDHbr cells by LSR2 cytometer. The format is functional. In outline: (§2)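 Cell lines exposed for 72 h in adherent culture to a range of concentrations centred on the MTS-derived IC50. ALDHbr proportion measured by ALDEFLUOR flow cytometry (LSR2). K-score is the linear regression coefficient, on log10-transformed doses, between the untreated condition and the dose predicted to give a 50% decrease or increase in ALDHbr proportion versus control.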

Experiment [3] concerns Breast cancer cell line. The experiment can be described thus: Antitumor activity against human CRCM494 negative breast cancer cells orthotopically xenografted in NSG mouse model of PDX assessed as reduction in tumor volume at 50 mg/kg, ip 5 out of 7 for 2 weeks. The experiment is classed as functional, organism-based. In outline:
(§3)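 Chemo-naïve triple-negative PDX cells injected at 100,000 per fat pad, two fat pads per NSG mouse. At ~80 mm³ tumours, mice received i.p. 3 mg/kg daily for 14 days or 50 mg/kg 5 of 7 days for 2 weeks; placebo was DMSO/HPCD 10% (1:9). Five mice (10 tumours) per group. Tumour growth monitored; after 2 weeks tumours dissociated, mouse cells excluded via anti-H2Kd, ALDHbr measured by ALDEFLUOR flow cytometry and normalised to vehicle.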
On the technique in general: In xenograft studies the graft and the host belong to different species.

Experiment [4] relates to SUM-159-PT. The experiment can be described thus: Synergistic anticancer activity against human SUM159 cells assessed as decrease in docetaxel induced ALDHbr cells at 62 nM in presence of salinomycin by LSR2 cytometer analysis. The format is functional, cell-based. In outline:
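SUM159 or SUM149 cells treated 72 h in adherent conditions; docetaxel combined with other drugs at 2 nM; combination doses chosen from synergy distributions (Sal/JQ1 62 nM/62 nM). ALDEFLUOR staining with DEAB control, flow cytometry on LSR2. n = 8; Student's t-test; mean ± SD.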

Experiment [5] relates to SUM-159-PT. The experiment in a line: Synergistic anticancer activity against human SUM159 cells expressing BFP assessed as reduction in ALDHbr cell at 5 to 500 nM in presence of salinomycin by LSR2 cytometer analysis. The experiment is classed as functional, cell-based. The following applies: dose 5-500 nM.
For experiment [6], the system named is Breast cancer cell line. The experiment in a line: Antitumor activity against human reimplanted CRCM494 negative breast cancer cells orthotopically xenografted in NSG mouse model of PDX assessed as reduction tumor volume at 50 mg/kg, ip 5 out of 7 for 2 weeks by limiting dilation analysis. The format is functional, organism-based. In short, it runs like this:
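After 2 weeks of i.p. treatment (3 mg/kg daily or 50 mg/kg 5 of 7 days), dissociated PDX tumour cells reimplanted into secondary NSG mice at 50, 500 or 5,000 cells. A mouse counted as tumour-bearing once a tumour reached 10 mm. bCSC frequency per 10,000 cells estimated by ELDA; pairwise chi-square test.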

For experiment [7], the system named is Breast cancer cell line. The experiment in a line: Antitumor activity against human CRCM404 negative breast cancer cells orthotopically xenografted in NSG mouse model of PDX assessed as reduction in tumor volume at 50 mg/kg, ip 5 out of 7 for 2 weeks. The format is functional, organism-based. In outline: as §3
In experiment [8] the test system is Breast cancer cell line. The experiment in a line: Antitumor activity against patient-derived breast cancer cells orthotopically xenografted in NSG mouse model of PDX assessed as reduction in Ki67 cells at 50 mg/kg, ip 5 out of 7 for 2 weeks by Immunostaining analysis. The experiment is classed as functional, organism-based. The following applies: Homo sapiens. In outline:
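Paraffin sections of PDX tumours from 2-week-treated mice. Citrate pH 6 antigen retrieval, then Ki67 immunoperoxidase staining with DAB and haematoxylin counterstain. Proportion of Ki67+ cells quantified; n = 3; t-test.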

The subject of experiment [9] is Breast cancer cell line. The experiment in a line: Synergistic antitumor activity against human CRCM434 negative breast cancer cells orthotopically xenografted in NSG mouse model of PDX assessed as reduction in tumor volume at 50 mg/kg, ip 5 out of 7 for 2 weeks cotreated with salinomycin. The experiment is classed as functional, organism-based. In outline:
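Orthotopic PDX in NSG mice, 100,000 cells per fat pad, two pads per mouse; treatment from ~80 mm³ tumours with salinomycin i.p. 3 mg/kg daily 14 days, JQ1 i.p. 50 mg/kg 5 of 7 days for 2 weeks, or combination, against placebo DMSO/HPCD 10% (1:9). Tumour growth monitored; n = 10 tumours per group.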

Experiment [10] concerns Breast cancer cell line. The experiment in a line: Synergistic apoptosis activity in patient-derived breast cancer cells orthotopically xenografted in NSG mouse model of PDX assessed as increase in cleaved caspase-3 at 50 mg/kg, ip 5 out of 7 for 2 weeks cotreated with salinomycin by Immunostaining analysis. The format is functional, organism-based. The following applies: Homo sapiens. In short, it runs like this: (§4)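 Paraffin sections of treated PDX tumours deparaffinised and subjected to antigen retrieval in citrate buffer pH 6. Peroxidase staining with ready-to-use Ki67 or cleaved caspase-3 antibody, DAB substrate, haematoxylin counterstain. Proportion of positive cells quantified; n = 3; t-test.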

In experiment [11] the test system is Breast cancer cell line. The experiment in a line: Synergistic antitumor activity against patient-derived breast cancer cells orthotopically xenografted in NSG mouse model of PDX assessed as reduction in Ki67 cells at 50 mg/kg, ip 5 out of 7 for 2 weeks cotreated with salinomycin by Immunostaining analysis. The format is functional, organism-based. The following applies: Homo sapiens. In outline:
as §4

Experiment [12] is described as follows: Antitumor activity against human BrCa-MZ-01 cells assessed as K-score by measuring ALDHbr cells by LSR2 cytometer. The format is functional. In short, it runs like this:
as §2

The subject of experiment [13] is SUM-159-PT. The experiment in a line: Anticancer activity against human SUM159 cells assessed as decrease in secondary tumor sphere formation incubated for 72 hrs by Extreme limiting dilution analysis. The experiment is classed as functional, cell-based. In short, it runs like this:
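Cells drug-treated in adherent culture for 72 h, then plated as single cells in ultra-low attachment 96-well plates in serum-free mammary epithelium basal medium. Plating at 25/10/5/3/2/1 cells per well, 18–36 wells per condition. Wells with ≥1 sphere after 10 days scored positive. Secondary spheres were made by dissociating primary spheres. Frequency by ELDA; n = 4; pairwise chi-square test.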

Experiment [14] has as its system SUM-159-PT. The experiment can be described thus: Synergistic anticancer activity against human SUM159 cells expressing BFP assessed as reduction in ALDHbr cell 50 nM in presence of salinomycin by LSR2 cytometer analysis. The experiment is classed as functional.
In experiment [15] the test system is Breast cancer cell line. The experiment in a line: Antitumor activity against human CRCM434 negative breast cancer cells orthotopically xenografted in NSG mouse model of PDX assessed as reduction ALDHbr cells at 50 mg/kg, ip 5 out of 7 for 2 weeks by LSR2 cytometer analysis. The experiment is classed as functional, organism-based. In short, it runs like this:
as §3

Experiment [16] has as its system Breast cancer cell line. The experiment in a line: Antitumor activity against human CRCM404 negative breast cancer cells orthotopically xenografted in NSG mouse model of PDX assessed as reduction ALDHbr cells at 50 mg/kg, ip 5 out of 7 for 2 weeks by LSR2 cytometer analysis. The experiment is classed as functional, organism-based. In short, it runs like this:
as §3

Experiment [17] relates to Breast cancer cell line. The experiment in a line: Synergistic antitumor activity against human CRCM434 negative breast cancer cells xenografted in NSG mouse model of PDX assessed as reduction metastasis formation in liver at 50 mg/kg, ip 5 out of 7 for 2 weeks cotreated with salinomycin. The experiment is classed as functional, organism-based. In short, it runs like this: as §1

Experiment [18] has as its system Breast cancer cell line. The experiment in a line: Synergistic antitumor activity against human CRCM434 negative breast cancer cells orthotopically xenografted in NSG mouse model of PDX assessed as reduction ALDHbr cells at 50 mg/kg, ip 5 out of 7 for 2 weeks cotreated with salinomycin by LSR2 cytometer analysis. The format is functional.

Results on one compound are retold here after ChEMBL document CHEMBL5712908, “A genome-wide RNAi screen reveals essential therapeutic targets of breast cancer stem cells” (2019).

The source made the active and inactive calls. The rule behind the calls is not given here.

As for `Cc1sc2c(c1C)C(c1ccc(Cl)cc1)=N[C@@H](CC(=O)OC(C)(C)C)c1nnc(C)n1-2`, the outcome with Breast cancer cell line [1], in the experiment on Breast cancer cell line [3], in the experiment with SUM-159-PT [4], with SUM-159-PT [5], in the experiment with Breast cancer cell line [6] and with Breast cancer cell line [7] was Active. The result with Breast cancer cell line [8], in the experiment with Breast cancer cell line [9], with Breast cancer cell line [11], in the experiment on SUM-159-PT [13], in the experiment on Breast cancer cell line [15] and in the experiment with Breast cancer cell line [16] was Active. For the same compound, the result with Breast cancer cell line [17] was Active. For the same compound, the Activity is given as -0.15 in [2] and -0.03 in experiment [12]. Further, the outcome in the experiment on Breast cancer cell line [10] was inactive. The “fold change (FC)” value in the experiment with SUM-159-PT [14] amounted to 4; with Breast cancer cell line [18], 2.
